The values below come from ChEMBL document CHEMBL1177874, “Synthesis and in vitro anticancer screening of some novel 4-[2-amino-3-cyano-4-substituted-5,6,7,8-tetrahydroquinolin-1-(4H)-yl]benzenesulfonamides” (Eur J Med Chem, 2010).

Experiment [1] is described as follows: Cytotoxicity against mouse EAC cells assessed as non-viable cells at 10 ug/ml after 2 hrs by trypan blue exclusion assay. The class given is functional, Ehrlich. The method in brief:
(§1)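 EAC cells drawn aseptically by needle aspiration of ascitic fluid from previously inoculated mice; suspension at 2.5 × 10^6 cells per ml. Test agents dissolved in DMSO (1 ml) at 100, 50, 25 and 10 µg, then diluted into the cell suspension. Incubation 2 h at 37 °C. Non-viable cell percentage counted by trypan blue exclusion. IC50 taken from the survival ratio versus concentration curve.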

A short description of experiment [2]: Cytotoxicity against mouse EAC cells after 2 hrs by trypan blue exclusion assay. The experiment is classed as functional, cell-based. The conditions noted are these: Ehrlich. In a few lines:
as §1

A short description of experiment [3]: Cytotoxicity against mouse EAC cells assessed as non-viable cells at 25 ug/ml after 2 hrs by trypan blue exclusion assay. The class given is functional, Ehrlich. In a few lines:
as §1

Experiment [4] is described as follows: Cytotoxicity against mouse EAC cells assessed as non-viable cells at 100 ug/ml after 2 hrs by trypan blue exclusion assay. The experiment is classed as functional, Ehrlich. In a few lines:
as §1

Experiment [5] can be described thus: Cytotoxicity against mouse EAC cells assessed as non-viable cells at 50 ug/ml after 2 hrs by trypan blue exclusion assay. The experiment is classed as functional, Ehrlich. In a few lines:
as §1

Each structure is given as a SMILES string. pIC50: −log10 of the molar value. Some results are limits rather than exact numbers.

As a reminder, the IC50 is the concentration at which inhibition is half-maximal. Low values mean greater potency in that assay, high ones weaker potency in that assay. As for `N#CC1=C(N)N(c2ccc(S(N)(=O)=O)cc2)C2=C(CCCC2)C1c1ccccc1` (stereo not given), the Activity in experiment [1] turned out to be 5%; in experiment [3], 10%; in experiment [4], 30%; in experiment [5], 20%. Besides, in experiment [2], the IC50 was > 100 mg/L.
On to `N#CC1=C(N)N(c2ccc(S(N)(=O)=O)cc2)C2=C(CCCC2)C1c1ccc(Cl)c(Cl)c1` (stereo not given), for which the Activity in experiment [1] was determined as 1%; in experiment [3], 40%; in experiment [4] it was 50%; in experiment [5], 50%. Further, in experiment [2], the midpoint of inhibition, the IC50, lay at 100 mg/L.
As usually defined, the pIC50 is the negative decadic logarithm of the IC50, by convention in mol/L. For `Cc1ccc(C2C(C#N)=C(N)N(c3ccc(S(N)(=O)=O)cc3)C3=C2CCCC3)cc1` (stereo not given), the Activity in experiment [1] is 20%; in experiment [3] it was 30%; in experiment [4], 90%; in experiment [5], 80%. Moreover, the pIC50 in experiment [2] is 4.07.
In the case of `N#CC1=C(N)N(c2ccc(S(N)(=O)=O)cc2)C2=C(CCCC2)C1c1ccccc1O` (stereo not given), the Activity in experiment [1] stood at 10%; in experiment [3], 40%; in experiment [4] it was 100%; in experiment [5], 50%. Also, the pIC50 in experiment [2] was 3.93.
The corresponding values for `N#CC1=C(N)N(c2ccc(S(N)(=O)=O)cc2)C2=C(CCCC2)C1c1ccc(O)cc1` (stereo not given) are 20%, 42%, 100%, 60% and 4.08.
On to `N#CC1=C(N)N(c2ccc(S(N)(=O)=O)cc2)C2=C(CCCC2)C1c1cccc([N+](=O)[O-])c1` (stereo not given), for which the Activity in experiment [1] is on record as 0%; in experiment [3], 1%; in experiment [4] it was 12%; in experiment [5] it was 2%. Also, the IC50 in experiment [2] was > 100 mg/L.
The corresponding values for `N#CC1=C(N)N(c2ccc(S(N)(=O)=O)cc2)C2=C(CCCC2)C1c1ccc([N+](=O)[O-])cc1` (stereo not given) are 0%, 5%, 20%, 10% and > 100 mg/L.
The like results for `N#CC1=C(N)N(c2ccc(S(N)(=O)=O)cc2)C2=C(CCCC2)C1c1ccccc1Cl` (stereo not given) were, in that order, 0%, 0%, 10%, 5% and > 100 mg/L.
For the compound `N#CC1=C(N)N(c2ccc(S(N)(=O)=O)cc2)C2=C(CCCC2)C1c1ccc(Cl)cc1Cl` (stereo not given), the Activity is recorded as 0% in experiment [1], 50% in experiment [3], 70% in experiment [4] and 50% in experiment [5]. In addition, the pIC50 in experiment [2] is 3.98.
As for `N#CC1=C(N)N(c2ccc(S(N)(=O)=O)cc2)C2=C(CCCC2)C1c1c(O)ccc2ccccc12` (stereo not given), the Activity amounted to 10% in experiment [1], 5% in experiment [3], 50% in experiment [4] and 20% in experiment [5]. Also, the IC50 in experiment [2] came to 100 mg/L.
As for `COc1ccc2ccccc2c1C1C(C#N)=C(N)N(c2ccc(S(N)(=O)=O)cc2)C2=C1CCCC2` (stereo not given), the Activity amounted to 5% in experiment [1], 10% in experiment [3], 50% in experiment [4] and 10% in experiment [5]. In experiment [2], this compound showed an IC50 of 100 mg/L.
`COc1ccc(C2C(C#N)=C(N)N(c3ccc(S(N)(=O)=O)cc3)C3=C2CCCC3)c2ccccc12` (stereo not given): the Activity in experiment [1] came out at 0%; in experiment [3] it was 5%; in experiment [4] it was 20%; in experiment [5], 10%. Besides, the IC50 in experiment [2] was > 100 mg/L.
Consider `N#CC1=C(N)N(c2ccc(S(N)(=O)=O)cc2)C2=C(CCCC2)C1/C=C/c1ccccc1` (stereo not given), for which the Activity in experiment [1] is recorded as 50%; in experiment [3], 70%; in experiment [4] it was 70%; in experiment [5], 90%. This compound also had a pIC50 in experiment [2] of 4.64.
`COc1ccccc1C1C(C#N)=C(N)N(c2ccc(S(N)(=O)=O)cc2)C2=C1CCCC2` (stereo not given): the Activity in experiment [1] stood at 30%; in experiment [3], 40%; in experiment [4], 100%; in experiment [5] it was 50%. The pIC50 in experiment [2] is 3.94.
Turning to `COc1cc(C2C(C#N)=C(N)N(c3ccc(S(N)(=O)=O)cc3)C3=C2CCCC3)ccc1O` (stereo not given), the Activity came to 0% in experiment [1], 2% in experiment [3], 50% in experiment [4] and 30% in experiment [5]. The same compound had an IC50 in experiment [2] of 100 mg/L.
The corresponding values for `CCOc1cc(C2C(C#N)=C(N)N(c3ccc(S(N)(=O)=O)cc3)C3=C2CCCC3)ccc1OC` (stereo not given) are 0%, 5%, 10%, 5% and > 100 mg/L.
In the case of `COc1cc(OC)c(C2C(C#N)=C(N)N(c3ccc(S(N)(=O)=O)cc3)C3=C2CCCC3)cc1OC` (stereo not given), the Activity in experiment [1] was 0%; in experiment [3] it was 0%; in experiment [4], 100%; in experiment [5] it was 50%. Moreover, in experiment [2], the pIC50 was 4.00.
Take `N#CC1=C(N)N(c2ccc(S(N)(=O)=O)cc2)C2=C(CCCC2)C1c1cccs1` (stereo not given): the Activity in experiment [1] came out at 0%; in experiment [3], 5%; in experiment [4], 20%; in experiment [5], 10%. Further, the half-inhibitory concentration (IC50) in experiment [2] is > 100 mg/L.
The like results for `Cc1ccc(C2C(C#N)=C(N)N(c3ccc(S(N)(=O)=O)cc3)C3=C2CCCC3)o1` (stereo not given) were, in that order, 0%, 10%, 30%, 10% and > 100 mg/L.
`COc1ccc(C2C(C#N)=C(N)N(c3ccc(S(N)(=O)=O)cc3)C3=C2CCCC3)cc1` (stereo not given): the Activity in experiment [1] amounted to 50%; in experiment [3], 90%; in experiment [4], 100%; in experiment [5], 100%. The pIC50 in experiment [2] is 4.64.
Regarding `N#CC1=C(N)N(c2ccc(S(N)(=O)=O)cc2)C2=C(CCCC2)[C@@H]1c1ccc2c(c1)OCO2`, the Activity in experiment [1], in experiment [3], in experiment [4] and in experiment [5] was 100% throughout. Also, in experiment [2], the pIC50 is > 4.65.
In the case of `COc1cccc2c1C(=O)c1c(O)c3c(c(O)c1C2=O)C[C@@](O)(C(=O)CO)C[C@@H]3O[C@H]1C[C@H](N)[C@H](O)[C@H](C)O1` [DOXORUBICIN], the Activity in experiment [1] is listed as 17%; in experiment [3] it was 25%; in experiment [4], 100%; in experiment [5], 70%. Further, in experiment [2], the pIC50 is 4.16.
